Results published in publication PMC7723353 (Revista do Instituto de Medicina Tropical de São Paulo, 2020).

Experiments:
[1] = Cytotoxicity by MTT assay in Vero cells; type: cell-based; settings: African green monkey, Vero cells (African green monkey kidney)
In short: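 Vero cells at 2.7 × 10^5 cells/mL in MEM with 5% FBS, held 24 h at 37 °C, 5% CO2. Medium replaced by two-fold serial dilutions of test compound from DMSO stocks, or DMSO; medium-only cell controls. Incubation 4 days at 37 °C, then MTT (5 mg/mL solution) for 4 h. Formazan dissolved in DMSO, absorbance read at 540 nm. CC50 from % viability by regression.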

[2] = test system: Zika virus (clinical isolate, IMT17); assay: Anti-ZIKV viral plaque reduction assay in Vero cells; type: cell-based; settings: for EC50: 96 h, read-out: Anti-ZIKV activity EC50; for Selectivity index (SI): ratio between cytotoxicity and antiviral activity (CC50/EC50), Vero cells
In short: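 ZIKV clinical isolate IMT17 on Vero cells (1.5 × 10^5 cells/well, grown 24 h). Infection at 100 PFU/well for 1 h at 37 °C, 5% CO2, then PBS (pH 7.0) wash. Test compound at several concentrations in 2X MEM, 2% FBS, 50% high-viscosity CMC overlay. Ribavirin positive control; medium and DMSO controls. After 4 days, crystal violet stain; plaque counts give % inhibition, EC50 by non-linear regression; SI = CC50/EC50.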

| Structure (SMILES) | CC50 at 4 days [1] [µM] | EC90 ([2]; Zika virus, Vero) [µM] | EC50 ([2]; Zika virus, Vero) [µM] | Selectivity index (SI) [2] |
| --- | --- | --- | --- | --- |
| CC(C)c1cc2c(cc1O)[C@@]1(C)CCC[C@@](C)(C=O)[C@@H]1CC2 [Compound 8, 18-oxoferruginol] | 35.1 ± 5.2 | 20.8 ± 3.75 | 2.6 ± 0.07 | 13.51 |
| NC(=O)c1ncn([C@@H]2O[C@H](CO)[C@@H](O)[C@H]2O)n1 [Ribavirin, reference compound] | 2590 |  | 98.5 ± 6.46 | 26.25 |
